Results pooled from the literature.
Lines come from different studies, so protocols differ.
Effect on: DPPH scavenging

With `Cc1ccc(C(C)C)cc1NC(=O)COC(=O)c1ccc(O)cc1` the inhibition was 1.7% (100 µg/mL).
`COc1cc(C=CC(=O)CC(c2ccc([N+](=O)[O-])cc2)n2ccnc2)ccc1O` (stereo not drawn) gave an inhibition of 50.7% (25 µg/mL).
`Cc1ccc(C(C)C)cc1NC(=O)COC(=O)c1cc(O)cc(O)c1` gave an inhibition of 7.12% (100 µg/mL).
`COc1cc(C=CC(=O)CC(c2ccc(N(C)C)cc2)n2ccnc2)ccc1O` (stereo not drawn) has an inhibition of 65.2% (50 µg/mL).
`CCN(O)N=Nc1ccc(S(=O)(=O)Nc2nccs2)cc1` gave an inhibition of 6.63% (absorbance; 20 µg/mL).
`O=C1O[C@H]([C@@H](O)CO)C(O)=C1O` has an inhibition of 41.6% (absorbance; 40 µM).
With `CCN(O)N=Nc1ccc(S(=O)(=O)Nc2onc(C)c2C)cc1` the inhibition was 10.9% (absorbance; 60 µg/mL).
`COc1cc(C=Cc2cc(-c3ccc(N(C)C)cc3)nc(O)n2)ccc1O` has an inhibition of 46.6% (25 µg/mL).
`Cc1ccc(N(O)N=Nc2ccc(S(=O)(=O)Nc3cc(C)on3)cc2)cc1` gave an inhibition of 19.9% (absorbance; 60 µg/mL).
For `Cc1ccc(C(C)C)cc1NC(=O)COC(=O)c1ccc(O)cc1O`, the inhibition was 2.4% (100 µg/mL).
`COc1cc(C=Cc2cc(-c3ccccc3)nc(O)n2)ccc1O` gave an inhibition of 50% (25 µg/mL).
With `O=S(=O)(Nc1nccs1)c1ccc(N=NN(O)c2ccccc2)cc1` the inhibition was 34.2% (absorbance; 180 µg/mL).
`Oc1ccc(Br)cc1C=NCCN1CCOCC1` gave an inhibition of 10.1% (absorbance; 40 µM).
`Cc1ccc(C(C)C)cc1NC(=O)COC(=O)/C=C/c1ccccc1` has an inhibition of 1.39% (100 µg/mL).
`Cc1cccc(N(O)N=Nc2ccc(S(=O)(=O)Nc3cc(C)on3)cc2)c1` has an inhibition of 37.1% (absorbance; 300 µg/mL).
For `Cc1ccc(C(C)C)cc1NC(=O)COC(=O)/C=C/c1ccc(Cl)cc1`, the inhibition was 7.5% (100 µg/mL).
`Cc1cc(NS(=O)(=O)c2ccc(N=NN(O)c3ccccc3)cc2)no1` has an inhibition of 33.7% (absorbance; 240 µg/mL).
For `O=C1O[C@H]([C@@H](O)CO)C(O)=C1O`, the inhibition was 77.6% (50 µg/mL).
